The whole screen tested about 360,000 compounds, of which about 220 (0.061%) were called active. The sample holds actives, similar compounds and a random draw of the others, so the mix is not that of the screen. A number with no mark means an inactive call.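 Rule for the calls: active = GFP/RFP ratio change of at least 30% with cell ATP level not reduced by more than half and red fluorescence within 50% of control; inactive = the rest, inconclusive results apart.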
target: Matrix metalloproteinase-14 (Homo sapiens) (UniProt P50281); test: MT1-MMP activation inhibitors, cellular reporter – HT1080 RFP-PRO-GFP cells, GFP/RFP fluorescence, primary screen (AID 651647); settings: overnight, at 20 µM, active compounds read high, percent of plate control window, DMSO zero
Summary of the method: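 Compound: 20 µM single dose, 1% DMSO / System: HT1080 RFP-PRO-GFP cells / Controls: DMSO and RFP-L50D-GFP cell wells / Read-out basis: GFP/RFP fluorescence ratio / Schedule: overnight compound exposure at 37 °C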

SMILES	GFP/RFP ratio change
COC(=O)c1ccccc1Oc1c(F)c(F)nc(N2CCOCC2)c1F	2.7%
O=P(O)(CP(=O)(c1ccccc1)c1ccccc1)c1ccccc1	35.4% (active)
CC(C)(C)Cc1c(C2CCCCC2)nc2ccc(Br)cn12	-6.01%
COc1ccc(/C=C2\CCCC3C2=NN(C(=O)c2scnc2C)C3c2ccc(OC)cc2)cc1 (configuration not stated)	-11.9%
CCOC(=O)c1cc(-c2sc(NC(=O)c3ccccc3)nc2C)n(Cc2ccccc2)n1	-13.8%
COc1ccc2c(c1OC)C(=O)N(c1ncn[nH]1)C2	5.29%
CC(C)COC(=O)C1C2C=CC3(CN(C(C)c4ccc(Br)cc4)C(=O)C13)O2 (configuration not stated)	3.45%
Cc1cc2ccccc2n1CCNC(=O)COc1ccc2ccccc2c1	30.8% (active)
O=S(=O)(/C=C/c1ccccc1)NCCc1ccccn1	2.57%
COCCNC(=O)COc1ccc(N(C)S(=O)(=O)c2ccc3ccccc3c2)cc1	0.935%
COc1cc(C(=S)NCc2ccccc2)cc(Br)c1O	4.38%
COc1ccc(C(=O)CN2C(=O)NC(C)(c3ccc(C)cc3)C2=O)cc1OC (configuration not stated)	5.51%
CCOC(=O)C1C(c2ccc(OC)c(OC)c2)c2c([nH][nH]c2=O)CC1(C)O (configuration not stated)	4.39%
O=P(O)(CP(=O)(c1ccccc1)c1ccccc1)c1ccccc1O	2.61%
O=c1[nH]nc(SCCS(=O)(=O)c2ccc(F)cc2)n1-c1ccccc1C(F)(F)F	1.01%
CCN1CCN(c2c(Cl)cccc2NC(=O)c2ccc(Br)o2)CC1	6.59%
CCC1=C(OC(=O)N(CC)CC)N2C(=O)OC(=NCC3CC3)[C@]2(C)[C@H]2C1=CC[C@H]1C(=O)N(CC(=O)OC)C(=O)[C@H]12	-1.64%
O=C(CCN1CCN(C/C=C/c2ccccc2)CC1)Nc1cccc(F)c1	5.08%
CNC(=O)c1[nH]cnc1C(=O)N[C@@H](CC(C)C)C(=O)OCc1ccccc1	3.79%
CCc1ccc(NC(=O)N[C@H](C(=O)O)C(C)CC)cc1 (some centres not stated)	2.36%
CC1(C)CC(=O)NC=C(c2ccccc2)C1	0.817%
Cc1ccc(C(=O)OCC(=O)Nc2ccc(Cl)cn2)cc1S(=O)(=O)N1CCOCC1	2.27%

SMILES	GFP/RFP ratio change
Nc1ccc(Nc2ccccc2)cc1	44% (active)
COc1ccc(CC(NC(C)=O)C(=O)N2CCN(C(=O)Nc3cccc(Cl)c3)CC2)cc1OC (configuration not stated)	-3.43%
N#CCSc1nc2ccc(N3CCOCC3)cc2c(=O)n1CCc1ccccc1	9.47%
O=C(Cc1ccccn1)c1ccc(O)cc1O	-2.78%
CCN(c1ccccc1)S(=O)(=O)c1ccc2[nH]c(=O)[nH]c2c1	-1.12%
COc1ccc(C(=O)COC(=O)c2c(C)noc2C)cc1Cl	0.327%
CN(C(=O)CSc1cccc[n+]1[O-])C1CCCCC1	9.34%
CCOC(=O)C1C(C)C(C(C)(C)C)N(S(=O)(=O)c2ccc(C)cc2)C1c1ccccc1 (configuration not stated)	-10.4%
C=CCn1nc(C(=O)OCC)cc1-c1sc(NC(=O)c2ccccc2)nc1C	-9.54%
CN(CC(=O)Nc1ccccc1F)CC(=O)Nc1ccccc1Br	7.11%
COc1ccc(S(=O)(=O)N2CCC(C(=O)NCCC(=O)NCc3cccc(OC)c3)CC2)cc1	0.341%
CC(Sc1nncs1)C(=O)NCc1ccc2c(c1)OCO2 (configuration not stated)	2.24%
Cc1cccc(C)c1NC(=O)C(Cl)C(=O)c1ccccc1 (configuration not stated)	-3.13%
CC(C)CC(O)C1CCN(C(=O)CCc2nnc(-c3ccc4c(c3)OCO4)o2)CC1 (configuration not stated)	1.69%
CC1(C)CC(O)C(CCC(O)c2ccccc2)C(C)(C)N1 (configuration not stated)	-4.83%
O=C(CSc1nnc(-c2ccoc2)o1)N1CCOCC1	-1.67%
Cc1ccccc1C(=O)O	-0.112%
CN(C(=O)c1cccc(NC(=O)C2CCN(C(=O)OC(C)(C)C)CC2)c1)C1CCC1	6.42%
NS(=O)(=O)c1ccc(N2C(=O)C3C4CC(C(Br)C4Br)C3C2=O)cc1 (configuration not stated)	-0.391%
N/C(=N\c1nc2ccccc2o1)NC(=O)C(Cc1ccccc1)N1C(=O)c2ccccc2C1=O (configuration not stated)	-6.5%
O=C(c1cc2c(s1)CCC2)N1CCN(c2ccccc2)CC1	-1.39%
O=C(C1CCN(S(=O)(=O)Cc2ccccc2)CC1)N1CCCc2ccccc21	-2.92%

SMILES	GFP/RFP ratio change
Cc1ccccc1S(=O)(=O)NC(=O)C1(C)CCN1C(=O)C1(c2ccc(Cl)cc2)CC1 (configuration not stated)	0.579%
N/C(=N\OS(=O)(=O)c1cccc([N+](=O)[O-])c1)c1ccncc1	1.12%
O=C(COC(=O)c1ccc(NS(=O)(=O)c2cccs2)cc1O)Nc1ccc(F)cc1	4.53%
O=C(CSc1nnc(-c2ccc([N+](=O)[O-])cc2)o1)Nc1ccccn1	3.02%
CC1(C)OC(=O)C2=C(C[C@@H](C3CCCCC3)O[C@@H]2c2ccc(Cl)cc2)O1	-0.857%
CC(=O)c1c(O)cc2n(c1=O)-c1ccc(Cl)cc1C2(C)C	-5.09%
CCN(CC)C(=O)N1CCN(C(=O)c2ccc(C)cn2)CC1	4.93%
O=C(Nc1ccn(CCCNCc2ccc3[nH]ccc3c2)c(=O)n1)OCc1ccccc1	-0.535%
CCC(C(=O)NCc1ccc(OC)cc1)n1nc(C)n2c(cc3occc32)c1=O (configuration not stated)	-2.32%
CCc1ccnc(NS(=O)(=O)c2ccc3c(c2)OCCO3)c1	3.33%
Brc1ccc(Nc2c3c(nc4ncnn24)CCC3)cc1	1.92%
CCOc1ccc(NC(=O)[C@H](C)NC(=O)C2CC(=O)N(c3ccc(OC)cc3)C2)cc1 (some centres not stated)	0.231%
CCOC(=O)C1CCN(C(=O)Nc2ccc(C)c(Cl)c2)CC1	2.62%
CCc1cc(-c2nnn(CCC3COCCO3)c2CC)ccc1-c1cn(Cc2ccc3ccccc3c2)nn1 (configuration not stated)	2.05%
C[C@@H](CN1CCC[C@H]1CN1C(N)=NC[C@@H]1Cc1ccccc1)N1C[C@@H](Cc2ccccc2)N(CCCC2CCCC2)C1=N	1.74%
CCOC(=O)c1c(NC(=O)CCCN2CCOCC2)sc2c1CC(C)(C)OC2	-2.69%
O=C1CCCC(O)=C1N=Nc1ccc2ncsc2c1	4.19%
COC1=C/C(=C/c2c(N)n3nc(CC(=O)N4CCOCC4)sc3nc2=O)C=CC1=O	-33.2%
CC1CC(C)CN(CCCNC(=O)Cn2ncc3c([nH]c4ccccc43)c2=O)C1 (configuration not stated)	-6.2%
CCOC(=O)C1(O)CC(C)=NN1C(=O)c1cccc(Br)c1 (configuration not stated)	7.72%
O=C(COC(=O)COc1ccccc1F)Nc1cccc(S(=O)(=O)N2CCCCC2)c1	4.15%
S=C1Nc2cc(Cl)ccc2Sc2ccccc21	1.33%

SMILES	GFP/RFP ratio change
CCC1(C)N(O)C(C)(C)C(c2ccc(OC)cc2)=[N+]1[O-] (configuration not stated)	5.6%
Cc1cc(OCc2ccc(C(=O)Nc3ccc(C(=O)O)cc3)o2)ccc1Cl	1.24%
N#Cc1ccc(-c2nc3c(Cl)cc(C(F)(F)F)cn3c2Cc2ccccc2C(F)(F)F)cc1	1.7%
CCc1ccc(-c2cc3c(=O)n(CC(=O)NCCCN4CCN(Cc5ccccc5)CC4)nc(C)n3n2)cc1	-3.13%
CC1(C(=O)NCc2ccc3c(c2)OCO3)CCN1CCc1ccccc1 (configuration not stated)	2.41%
COc1cc(C2C(N3C(=O)c4ccccc4C3=O)C(=O)N2c2ccc(C)c(C)c2)cc(OC)c1OC (configuration not stated)	4.49%
O=C(c1ccc(F)c(S(=O)(=O)N2CCOCC2)c1)N(CCc1ccccc1)Cc1ccccc1	-8.33%
O=c1cnnc(Nc2ccccc2)[nH]1	7.04%
COc1ccc(-c2noc(C(C)NS(=O)(=O)c3ccc(NC(C)=O)cc3)n2)cc1 (configuration not stated)	-4.06%
O=[N+]([O-])c1ccc(N2CCNCC2)cc1NCc1cccnc1	-8.92%
COc1c(O)cccc1-c1nnn(CCC(=O)OCC(=O)c2ccccc2)n1	4.76%
CN1c2ccc([N+](=O)[O-])cc2C(C)(C)C12C=Cc1cc(C(=O)O)ccc1O2 (configuration not stated)	0.611%
CC1(C)N=C(c2ccccn2)C(C)(C)N1O	-4.4%
CCc1cccc2c(C=C(C#N)C#N)cn(CC(=O)N3CCCCC3)c12	0.243%
O=S1(=O)CCOC[C@H](Cc2ccccc2)N1Cc1ccccc1Br	-1.83%
O=C(O)CC(Cn1cnnn1)c1ccccc1 (configuration not stated)	-0.417%
CCOC(=O)/C(N=Nc1cc(C(=O)O)cc(C(=O)O)c1)=C(\O)CCl	-3.33%
Cc1ccc(-c2nc(CSCC(=O)NC3CCN(Cc4ccccc4)CC3)c(C)o2)cc1	1.7%
COc1ccccc1NC1=NC(c2ccc(Cl)cc2)N=C(N)N1 (configuration not stated)	-2.9%
COC(=O)C1C(=O)CC(C)(O)C(C(=O)OC)C1c1ccc2c(c1)OCO2 (configuration not stated)	19%
CN(C)c1ccc(C=NCCc2ccc(S(N)(=O)=O)cc2)cc1	3.81%

— PubChem BioAssay AID651647 (Sanford-Burnham Center for Chemical Genomics, 2012)
